{"data": "Results collected from several papers", "target": "Dual specificity tyrosine-phosphorylation-regulated kinase 2 (DYRK2, Homo sapiens, UniProt Q92630)", "method": "competition with immobilised ligand", "Residues used in one study (Q92630 1-601)": "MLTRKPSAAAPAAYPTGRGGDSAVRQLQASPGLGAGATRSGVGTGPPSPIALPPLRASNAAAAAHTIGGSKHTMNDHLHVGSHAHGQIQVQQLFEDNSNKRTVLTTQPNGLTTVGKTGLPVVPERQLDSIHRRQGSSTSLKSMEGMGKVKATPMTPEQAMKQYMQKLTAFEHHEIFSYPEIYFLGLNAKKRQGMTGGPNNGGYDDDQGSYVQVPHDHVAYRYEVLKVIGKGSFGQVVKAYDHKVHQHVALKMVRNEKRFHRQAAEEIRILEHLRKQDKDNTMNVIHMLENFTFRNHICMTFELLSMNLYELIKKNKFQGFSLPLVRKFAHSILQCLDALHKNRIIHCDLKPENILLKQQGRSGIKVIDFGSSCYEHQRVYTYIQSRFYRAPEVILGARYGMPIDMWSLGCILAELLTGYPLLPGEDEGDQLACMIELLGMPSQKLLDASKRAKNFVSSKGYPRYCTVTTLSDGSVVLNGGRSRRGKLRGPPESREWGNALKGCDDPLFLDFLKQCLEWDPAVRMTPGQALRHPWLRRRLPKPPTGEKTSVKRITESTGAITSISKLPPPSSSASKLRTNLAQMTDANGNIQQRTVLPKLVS"}
{"SMILES": "c1cncc(-c2cccc(Nc3nccc(NC4CCCCC4)n3)c2)c1", "assay": "binding", "setting": "10 µM", "remaining binding [%]": 78}
{"SMILES": "O=C(NCCCN1CCOCC1)c1ccc(Nc2ncc(Cl)c(-c3ccc(Cl)s3)n2)cc1", "assay": "binding", "setting": "1 µM", "remaining binding [%]": 2.9}
{"SMILES": "CN(C(=O)c1ccccc1)c1cc(N(C)c2ccc3c(c2)CCc2ccc(C(=O)NCCN4CCOCC4)cc2C3=O)ccc1F", "assay": "cell-free assay", "setting": "1 µM", "remaining binding [%]": 82}
{"SMILES": "Nc1ncc2c(n1)-c1c([nH]c3ccc(C#CC4CC4)cc13)CCCC2", "assay": "binding", "setting": "1 µM", "remaining binding [%]": 100}
{"SMILES": "CN(CCCC(F)(F)F)c1nccc(-c2cnn3ncccc23)n1", "assay": "binding", "setting": "1 µM", "remaining binding [%]": 77}
{"SMILES": "O=C(NCC1CCOCC1)c1n[nH]cc1NC(=O)c1c(F)cccc1F", "assay": "binding", "setting": "1 µM", "remaining binding [%]": 8.3}
{"SMILES": "C=CC(=O)N1CCC(C(=O)NCC(=O)N2CCN(c3nc(-c4cnc(N)nc4C(F)F)nc(N4CCOCC4)n3)CC2)CC1", "assay": "binding", "setting": "1 µM", "remaining binding [%]": 80}
{"SMILES": "C[C@H](c1ccc(F)cc1)N(Cc1cccc(C(=O)O)c1)C(=O)c1cnc2ccccc2c1", "assay": "cell-free assay", "setting": "1 µM", "remaining binding [%]": 85}
{"SMILES": "O=C(NCCCN1CCOCC1)c1ccc(Nc2nccc(-c3cc4ccccc4s3)n2)cc1", "assay": "binding", "setting": "1 µM", "remaining binding [%]": 16}
{"SMILES": "CNC(=O)[C@@H]1CC[C@@H](n2c(-c3ccc4cnccc4c3)nc3ccc(C(=O)NCc4cccc(C(N)=O)c4)cc32)C1", "assay": "binding", "setting": "1 µM", "remaining binding [%]": 86}
{"SMILES": "CCCOc1ccc([C@H]2[C@H](C(=O)O)[C@@H](c3ccc4c(c3)OCO4)CN2CC(=O)Nc2c(CC)cccc2CC)cc1", "assay": "cell-free assay", "setting": "1 µM", "remaining binding [%]": 74}
{"SMILES": "O=C(c1ccc(Nc2ncc(Cl)c(-c3cc4ccccc4s3)n2)cc1)N1CCC(N2CCCC2)CC1", "assay": "binding", "setting": "1 µM", "remaining binding [%]": 3.1}
{"SMILES": "FC(F)(F)Oc1cccc(-c2cnc3ccc(-c4ccncc4)nn23)c1", "assay": "cell-free assay", "setting": "5 µM", "remaining binding [%]": 5}
{"SMILES": "CS(=O)(=O)N1CCCC(NC(=O)[C@H](CCC2CCCCC2)NC(=O)c2ccc(CNc3ncnc4c3nnn4-c3ccccc3)cc2)C1 (some centres unmarked)", "assay": "cell-free assay", "setting": "0.1 µM", "remaining binding [%]": 100}
